Measurements gathered from unrelated publications.
Compare with care: the assays were run in different laboratories.
Target: Acetylcholinesterase (ache, Electrophorus electricus, UniProt O42275)
Observed: enzyme activity
Mode: inhibitor
Technique: Ellman

Structure (SMILES) | IC50 [µM]
CCN(C)C(=O)Oc1ccc(CCC(=O)N2CCC(Cc3ccccc3)CC2)cc1OC | 9.1
Cc1ccc(Cn2cc(COc3ccc(-c4nnc(-c5ccccc5)o4)cc3)nn2)cc1 | > 100
COc1ccc(-c2csc(N/N=C(/C=C/c3c(Cl)cccc3Cl)C(=O)O)n2)cc1 | 0.499
COc1ccc(OC)c(/C=C/C(=O)N2CCCC(NC(=O)OC(C)(C)C)C2)c1 (stereo not shown) | 41.5
Fc1ccc(-c2nnc(-c3ccc(OCc4cn(Cc5ccc(Br)cc5)nn4)cc3)o2)cc1 | > 100
CC(C)(C)OC(=O)NC1CCCN(C(=O)/C=C/c2cccc(F)c2)C1 (stereo not shown) | 37.7
O=C(O)C(/C=C/c1ccc(Cl)cc1)=N\Nc1nc(-c2ccccc2)cs1 | 0.855
CCN(C)C(=O)Oc1ccc(CCC(=O)N2CCC(CCCc3ccccc3)CC2)cc1OC | 15.2
Clc1ccc(Cn2cc(COc3ccc(-c4nnc(-c5ccccc5)o4)cc3)nn2)cc1 | > 100
COc1cc(CCC(=O)N2CCC(Cc3ccccc3)CC2)ccc1OC(=O)N1CCOCC1 | 7.2
O=[N+]([O-])c1ccc(-c2nnc(-c3ccc(OCc4cn(Cc5ccccc5)nn4)cc3)o2)cc1 | > 100
COc1ccc(/C=C/C(=O)N2CCCC(NC(=O)OC(C)(C)C)C2)cc1 (stereo not shown) | > 50
CCN(C)C(=O)Oc1ccc(CCC(=O)N2CCN(Cc3ccccc3)CC2)cc1 | 7.8
Fc1ccc(-c2nnc(-c3ccc(OCc4cn(Cc5ccccc5)nn4)cc3)o2)cc1 | > 100
CC(C)(C)OC(=O)NC1CCCN(C(=O)/C=C/c2cccc([N+](=O)[O-])c2)C1 (stereo not shown) | 35.1
COc1ccc(-c2nnc(-c3ccc(OCc4cn(Cc5ccc(F)cc5)nn4)cc3)o2)cc1 | > 100
CCN(C)C(=O)Oc1ccc(CCC(=O)N2CCc3ccccc3C2)cc1 | 8.3
CC(C)(C)OC(=O)NC1CCCN(C(=O)/C=C/c2ccc(Cl)cc2)C1 (stereo not shown) | > 50
CCN(C)C(=O)Oc1ccc(CCC(=O)N(CC)CC)cc1OC | 19.5
CCOc1ccc(/C=C/C(=O)N2CCCC(NC(=O)OC(C)(C)C)C2)cc1 (stereo not shown) | > 50
O=C(O)C(/C=C/c1c(Cl)cccc1Cl)=N\Nc1nc(-c2ccc(Br)cc2)cs1 | 0.655
CCOc1ccc(/C=C/C(=O)N2CCCC(NC(=O)OC(C)(C)C)C2)cc1OC (stereo not shown) | 35.2
CCN(CC)C(=O)Oc1ccc(/C=C/C(=O)NC2CCN(Cc3ccccc3)CC2)cc1OC | 2.3
Brc1ccc(Cn2cc(COc3ccc(-c4nnc(-c5ccccc5)o4)cc3)nn2)cc1 | > 100
CC(C)(C)OC(=O)NC1CCCN(C(=O)/C=C/c2ccc(Br)cc2)C1 (stereo not shown) | > 50
